Our source for the Ki and Ratio Ki values is ChEMBL document CHEMBL1268949, “3D QSAR study, synthesis, and in vitro evaluation of (+)-5-FBVM as potential PET radioligand for the vesicular acetylcholine transporter (VAChT)” (Bioorg Med Chem, 2010).

Experiment [1] has as its target Sigma non-opioid intracellular receptor 1 (Rattus norvegicus, UniProt Q9R0C9). Briefly: Displacement of (-)-[3H]pentazocine from sigma 1 receptor in rat cortical membranes after 120 mins. The format is cell membranes, Membrane. Put shortly:
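Radioligand displacement on rat cortical membrane homogenates with (−)-[3H]pentazocine (1070 GBq/mmol), in 50 mM TRIS–HCl pH 7.4 at room temperature. Each assay was run in triplicate at least three times, and IC50 was estimated by non-linear regression.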

The nature of experiment [2]: Displacement of (-)-[3H]DTG from sigma 2 receptor in rat liver membranes after 120 mins. Format: cell membranes, Membrane.
Another experiment is filed under the species Rattus norvegicus. Nature of the experiment: Selectivity ratio of Ki for sigma 1 receptor in rat cortical membranes to Ki for rat VAChT. The format is cell membranes. Conditions: Membrane.
The target in experiment [3] is T1, Vesicular acetylcholine transporter (Rattus norvegicus, UniProt Q62666).
T1 sequence (Q62666 whole entry): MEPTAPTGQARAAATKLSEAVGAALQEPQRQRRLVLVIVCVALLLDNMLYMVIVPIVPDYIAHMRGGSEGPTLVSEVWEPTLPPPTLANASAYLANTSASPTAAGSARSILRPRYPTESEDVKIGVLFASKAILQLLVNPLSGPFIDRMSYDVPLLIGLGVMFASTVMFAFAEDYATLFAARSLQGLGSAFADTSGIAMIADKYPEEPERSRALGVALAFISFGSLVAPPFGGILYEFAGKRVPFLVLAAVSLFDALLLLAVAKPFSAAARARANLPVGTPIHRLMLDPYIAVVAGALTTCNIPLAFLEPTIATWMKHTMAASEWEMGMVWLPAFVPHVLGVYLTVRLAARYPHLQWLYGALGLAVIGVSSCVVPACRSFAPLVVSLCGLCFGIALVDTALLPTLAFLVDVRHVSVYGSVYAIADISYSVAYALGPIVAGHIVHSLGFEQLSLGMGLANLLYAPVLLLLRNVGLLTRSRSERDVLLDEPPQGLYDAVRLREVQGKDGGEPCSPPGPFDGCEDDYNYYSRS
Nature of the experiment: Displacement of (-)-[3H]vesamicol from rat VAChT expressed in rat PC12 cells after 60 mins. The format is cell-based, PC-12. Put shortly:
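Displacement of (−)-[3H]vesamicol was run on homogenates of PC12 cells stably transfected with rat VAChT. (−)-Vesamicol in excess defined non-specific binding, and bound ligand was collected by filtration on a cell harvester. Triplicates, at least three times; IC50 by computational non-linear regression.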

Sigma non-opioid intracellular receptor 1, sequence (Q9R0C9 whole entry): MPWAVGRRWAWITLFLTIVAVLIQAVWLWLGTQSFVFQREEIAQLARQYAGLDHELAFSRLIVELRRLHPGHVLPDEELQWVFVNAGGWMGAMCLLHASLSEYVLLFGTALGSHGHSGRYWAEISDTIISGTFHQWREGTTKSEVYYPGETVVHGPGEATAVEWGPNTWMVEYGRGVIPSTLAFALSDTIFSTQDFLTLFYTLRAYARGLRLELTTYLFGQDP

In general, Ki refers to the dissociation constant of the complex between target and ligand, obtained from inhibition or displacement. Consider `O[C@@H]1Cc2cccc(F)c2C[C@H]1N1CCC(c2ccccc2)CC1`, for which the inhibitory constant (Ki) in experiment [1] was determined as 0.00357 µM; in experiment [2], 0.252 µM; in experiment [3] it was 0.00368 µM. Besides, the Ratio Ki in the experiment listed under Rattus norvegicus worked out at 0.97.
Take `OC1Cc2cccc(F)c2CC1N1CCC(c2ccccc2)CC1` (racemic): the Ki in experiment [1] was found to be 0.0132 µM; in experiment [2], 0.229 µM; in experiment [3], 0.0109 µM. In the experiment filed under Rattus norvegicus, the Ratio Ki turned out to be 1.21.
The corresponding values for `O[C@H]1Cc2cccc(F)c2C[C@@H]1N1CCC(c2ccccc2)CC1` are 0.0381 µM, 0.526 µM, 0.00695 µM and 5.48.
Take `Nc1cccc2c1CC(N1CCC(c3ccccc3)CC1)C(O)C2` (racemic): the Ki in experiment [1] was 0.652 µM; in experiment [3] it was 0.0406 µM. In the experiment filed under Rattus norvegicus, the Ratio Ki was determined as 16.
As for `O[C@@H]1Cc2cccc(I)c2C[C@H]1N1CCC(c2ccccc2)CC1` (racemic), the Ki in experiment [1] is 0.266 µM; in experiment [3], 0.0158 µM. The Ratio Ki in the experiment filed under Rattus norvegicus was 17.
For `O[C@H]1Cc2cccc(OCCF)c2C[C@@H]1N1CCC(c2ccccc2)CC1` the same measures were 0.269 µM, 0.0569 µM and 4.7.
For `O[C@@H]1Cc2cccc(OCCF)c2C[C@H]1N1CCC(c2ccccc2)CC1` the same measures were 0.209 µM, 0.0196 µM and 10.7.
